{"source": "ChEMBL document CHEMBL1124956", "about": "“Renin inhibitors based on dipeptide analogues. Incorporation of the hydroxyethylene isostere at the P2/P3 sites” (J Med Chem, 1990)", "biological_target": "T1, Renin (Homo sapiens, UniProt P00797)", "T1 sequence (P00797 whole entry)": "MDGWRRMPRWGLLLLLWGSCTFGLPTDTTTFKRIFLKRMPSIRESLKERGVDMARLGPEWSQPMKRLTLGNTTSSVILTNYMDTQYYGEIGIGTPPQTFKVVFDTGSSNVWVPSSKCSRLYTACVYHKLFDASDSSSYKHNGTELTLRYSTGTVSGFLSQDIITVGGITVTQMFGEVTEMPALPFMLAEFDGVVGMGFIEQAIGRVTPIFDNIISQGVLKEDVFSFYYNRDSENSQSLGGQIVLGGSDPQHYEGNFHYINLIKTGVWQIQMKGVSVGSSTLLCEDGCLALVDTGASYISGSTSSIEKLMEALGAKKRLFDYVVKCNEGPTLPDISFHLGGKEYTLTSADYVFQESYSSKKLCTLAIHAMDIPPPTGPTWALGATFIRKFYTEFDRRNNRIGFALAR", "assay": "In vitro inhibitory activity against human renal renin using radioimmunoassay for angiotensin I production", "method_in_brief": "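Purified human renin enzyme, assayed in maleate buffer at pH 6.0. The remaining conditions follow a previously published protocol.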", "data": [{"smiles": "C=CCCCC(NC(=O)[C@H](Cc1ccccc1)NC(=O)OC(C)(C)C)C(=O)N[C@@H](CC1CCCCC1)[C@@H](O)CC(=C)C(=O)NCC(C)C", "note": "(mixture of isomers)", "values": [{"measurement": "IC50", "value": 18, "unit": "nM"}]}, {"smiles": "C=C(C[C@H](O)[C@H](CC1CCCCC1)NC(=O)C(CCCC)CC(O)[C@H](Cc1ccccc1)NC(=O)OC(C)(C)C)C(=O)NCC(C)C", "note": "(stereo not given in full)", "values": [{"measurement": "IC50", "value": 5.5, "unit": "nM"}]}, {"smiles": "C=C(C[C@H](O)[C@H](CC1CCCCC1)NC(=O)C(CCCC)NC(=O)[C@H](Cc1ccccc1)NC(=O)OC(C)(C)C)C(=O)NCC(C)C", "note": "(mixture of isomers)", "values": [{"measurement": "IC50", "value": 2, "unit": "nM"}]}, {"smiles": "C=CCCCC(C[C@@H](O)[C@H](Cc1ccccc1)NC(=O)OC(C)(C)C)C(=O)N[C@@H](CC1CCCCC1)[C@@H](O)[C@@H](CO)CC(C)C", "note": "(stereo not given in full)", "values": [{"measurement": "IC50", "value": 12, "unit": "nM"}]}, {"smiles": "C=CCCC[C@H](C[C@@H](O)[C@H](Cc1ccccc1)NC(=O)OC(C)(C)C)C(=O)N[C@@H](CC1CCCCC1)[C@@H](O)CC(=C)C(=O)NCC(C)C", "values": [{"measurement": "IC50", "value": 1, "unit": "nM"}]}, {"smiles": "C=C(C[C@H](O)[C@H](CC1CCCCC1)NC(=O)C(CCCCCC)CC(O)[C@H](Cc1ccccc1)NC(=O)OC(C)(C)C)C(=O)NCC(C)C", "note": "(stereo not given in full)", "values": [{"measurement": "IC50", "value": 70, "unit": "nM"}]}, {"smiles": "CC(C)C[C@H](C[C@@H](O)[C@H](Cc1ccccc1)NC(=O)OC(C)(C)C)C(=O)N[C@@H](CC1CCCCC1)[C@@H](O)[C@@H](CO)CC(C)C", "values": [{"measurement": "IC50", "value": 6, "unit": "nM"}]}, {"smiles": "C=CCCC[C@@H](C[C@@H](O)[C@H](Cc1ccccc1)NC(=O)OC(C)(C)C)C(=O)N[C@@H](CC1CCCCC1)[C@@H](O)CC(=C)C(=O)NCC(C)C", "values": [{"measurement": "IC50", "value": 8, "unit": "nM"}]}, {"smiles": "C=C(C[C@H](O)[C@H](CC1CCCCC1)NC(=O)[C@H](C)C[C@H](O)[C@H](Cc1ccccc1)NC(=O)OC(C)(C)C)C(=O)NCC(C)C", "values": [{"measurement": "IC50", "value": 3000, "unit": "nM"}]}, {"smiles": "C=C(C[C@H](O)[C@H](CC1CCCCC1)NC(=O)C(CC(C)C)CC(O)[C@H](Cc1ccccc1)NC(=O)OC(C)(C)C)C(=O)NCC(C)C", "note": "(stereo not given in full)", "values": [{"measurement": "IC50", "value": 25, "unit": "nM"}]}, {"smiles": "C=C(C[C@H](O)[C@H](CC1CCCCC1)NC(=O)[C@H](C)C[C@@H](O)[C@H](Cc1ccccc1)NC(=O)OC(C)(C)C)C(=O)NCC(C)C", "values": [{"measurement": "IC50", "value": 20, "unit": "nM"}]}, {"smiles": "C=C(C[C@H](O)[C@H](CC1CCCCC1)NC[C@H](C)C[C@@H](O)[C@H](Cc1ccccc1)NC(=O)OC(C)(C)C)C(=O)NCC(C)C", "values": [{"measurement": "IC50", "value": "> 10000", "unit": "nM"}]}, {"smiles": "C=C(C[C@H](O)[C@H](CC1CCCCC1)NC(=O)C(C)CC(O)[C@H](Cc1ccccc1)NC(=O)OC(C)(C)C)C(=O)NCC(C)C", "note": "(single isomer, unassigned)", "values": [{"measurement": "IC50", "value": 20, "unit": "nM"}]}, {"smiles": "C=C(C[C@H](O)[C@H](CC1CCCCC1)NC(=O)C(Cc1c[nH]cn1)NC(=O)[C@H](Cc1ccccc1)NC(=O)OC(C)(C)C)C(=O)NCC(C)C", "note": "(stereo not given in full)", "values": [{"measurement": "IC50", "value": 2, "unit": "nM"}]}, {"smiles": "C=C(C[C@H](O)[C@H](CC1CCCCC1)NC(=O)[C@@H](C[C@@H](O)[C@H](Cc1ccccc1)NC(=O)OC(C)(C)C)Cn1ccnn1)C(=O)NCC(C)C", "values": [{"measurement": "IC50", "value": 95, "unit": "nM"}]}, {"smiles": "C=C(C[C@H](O)[C@H](CC1CCCCC1)NC(=O)[C@@H](C)C[C@@H](O)[C@H](Cc1ccccc1)NC(=O)OC(C)(C)C)C(=O)NCC(C)C", "values": [{"measurement": "IC50", "value": 100, "unit": "nM"}]}, {"smiles": "C=C(C[C@H](O)[C@H](CC1CCCCC1)NC(=O)[C@@H](C[C@H](O)[C@H](Cc1ccccc1)NC(=O)OC(C)(C)C)Cn1ccnn1)C(=O)NCC(C)C", "values": [{"measurement": "IC50", "value": 2700, "unit": "nM"}]}, {"smiles": "C=C(C[C@H](O)[C@H](CC1CCCCC1)NC(=O)C(C)NC(=O)[C@H](Cc1ccccc1)NC(=O)OC(C)(C)C)C(=O)NCC(C)C", "note": "(stereo not given in full)", "values": [{"measurement": "IC50", "value": 10, "unit": "nM"}]}, {"smiles": "C=C(C[C@H](O)[C@H](CC1CCCCC1)NC(=O)C(CCCCC)CC(O)[C@H](Cc1ccccc1)NC(=O)OC(C)(C)C)C(=O)NCC(C)C", "note": "(stereo not given in full)", "values": [{"measurement": "IC50", "value": 19, "unit": "nM"}]}, {"smiles": "C=C(C[C@H](O)[C@H](CC1CCCCC1)NC(=O)C(CC(C)C)NC(=O)[C@H](Cc1ccccc1)NC(=O)OC(C)(C)C)C(=O)NCC(C)C", "note": "(stereo not given in full)", "values": [{"measurement": "IC50", "value": 6, "unit": "nM"}]}]}
